What all share (format): functional
For assay [1], the system named is Staphylococcus aureus. Kind of assay: Antimicrobial activity against Staphylococcus aureus ATCC 25923 assessed as growth inhibition rate at 5.32 mg/l after 72 hr by spectrophotometry. Conditions: ATCC 25923, 72 h, read-out: GI.
For assay [2], the system named is Listeria monocytogenes. Nature of the assay: Antimicrobial activity against Listeria monocytogenes ATCC 19111 assessed as growth inhibition rate at 5.32 mg/l after 72 hr by spectrophotometry. As to conditions: ATCC 19111, 72 h, read-out: GI. In outline: (§1)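 L. monocytogenes was grown at 30 °C in tryptic soy broth, subcultured for 18 h, and exposed to pure volatile compounds (>95% purity). Growth was followed by Bioscreen C optical density every 24 h for 72 h against a 10% Tween 80 control.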

Assay [3] deals with Vibrio parahaemolyticus. Kind of assay: Antimicrobial activity against Vibrio parahaemolyticus ATCC 33844 assessed as growth inhibition rate at 5.32 mg/l after 72 hr by spectrophotometry. Conditions: ATCC 33844, 72 h, read-out: GI.
In assay [4] the test system is Bacillus cereus. Kind of assay: Antimicrobial activity against Bacillus cereus ATCC 11778 assessed as growth inhibition rate at 5.32 mg/l after 72 hr by spectrophotometry. Conditions: ATCC 11778, 72 h, read-out: GI. In outline: (§2)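 Pure volatile compounds (purity >95%; one at 90%) were tested against B. cereus ATCC 11778. The strain was grown at 30 °C in nutrient broth for 24 h, then subcultured for 18 h. Optical density was read in a Bioscreen C every 24 h for 72 h, with 10% Tween 80 as the control.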

In assay [5] the test system is Escherichia coli. Nature of the assay: Antimicrobial activity against Escherichia coli O157:H7 ATCC 43894 assessed as growth inhibition rate at 5.32 mg/l after 72 hr by spectrophotometry. As to conditions: O157:H7 ATCC 43894, 72 h, read-out: GI.
The subject of assay [6] is Salmonella typhimurium. Nature of the assay: Antimicrobial activity against Salmonella enterica subsp. enterica serovar Typhimurium ATCC 14028 assessed as growth inhibition rate at 5.32 mg/l after 72 hr by spectrophotometry. As to conditions: ATCC 14028, 72 h, read-out: GI.
In assay [7] the test system is Vibrio parahaemolyticus. Nature of the assay: Antimicrobial activity against Vibrio parahaemolyticus ATCC 33844 assessed as growth inhibition rate at 43.2 mg/l after 72 hr by spectrophotometry. As to conditions: ATCC 33844, 72 h, read-out: GI.
Assay [8] has as its system Listeria monocytogenes. Nature of the assay: Antimicrobial activity against Listeria monocytogenes ATCC 19111 assessed as growth inhibition rate at 43.2 mg/l after 72 hr by spectrophotometry. Conditions: ATCC 19111, 72 h, read-out: GI. In outline:
as §1

The subject of assay [9] is Salmonella typhimurium. Kind of assay: Antimicrobial activity against Salmonella enterica subsp. enterica serovar Typhimurium ATCC 14028 assessed as growth inhibition rate at 43.2 mg/l after 72 hr by spectrophotometry. As to conditions: ATCC 14028, 72 h, read-out: GI. In outline: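 Salmonella Typhimurium ATCC 14028 grown in nutrient broth at 30 °C, precultured 24 h, then subcultured 1:100 for 18 h before testing. Single volatile compounds (>95% pure) were added. OD was read every 24 h over 72 h in a Bioscreen C, with 10% Tween 80 as the comparison control.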

In assay [10] the test system is Bacillus cereus. Nature of the assay: Antimicrobial activity against Bacillus cereus ATCC 11778 assessed as growth inhibition rate at 43.2 mg/l after 72 hr by spectrophotometry. As to conditions: ATCC 11778, 72 h, read-out: GI. In outline:
as §2

The subject of assay [11] is Escherichia coli. Kind of assay: Antimicrobial activity against Escherichia coli O157:H7 ATCC 43894 assessed as growth inhibition rate at 43.2 mg/l after 72 hr by spectrophotometry. As to conditions: O157:H7 ATCC 43894, 72 h, read-out: GI.
Assay [12] deals with Staphylococcus aureus. Nature of the assay: Antimicrobial activity against Staphylococcus aureus ATCC 25923 assessed as growth inhibition rate at 43.2 mg/l after 72 hr by spectrophotometry. Conditions: ATCC 25923, 72 h, read-out: GI.

Molecules are shown by their SMILES.

Turning to `CCCCCC(O)CC` (configuration not stated) [3-OCTANOL], the inhibition of growth at 5.32 µg/mL in the assay with Staphylococcus aureus [1] came to 52.6%; in the assay on Listeria monocytogenes [2] it was 21.5%; in the assay on Vibrio parahaemolyticus [3] it was 70.7%; in the assay on Bacillus cereus [4] it was 43%; with Escherichia coli [5] it was 8.9%; with Salmonella typhimurium [6], 20.6%.
For the compound `CC/C=C\CCO` [CIS-3-HEXENOL], the inhibition of growth at 43.2 µg/mL was 73.7% in the assay with Vibrio parahaemolyticus [7]; 10.3% with Listeria monocytogenes [8]; 56.2% in the assay with Salmonella typhimurium [9]; 14.3% in the assay on Bacillus cereus [10]; 41% in the assay with Escherichia coli [11]; 21.6% in the assay with Staphylococcus aureus [12].

(Values after ChEMBL document CHEMBL3046951, “Volatile constituents from the leaves of Callicarpa japonica Thunb. and their antibacterial activities” (2004).)
